From ChEMBL document CHEMBL3286252, “Synthesis, biological evaluation and structure-activity relationship of new GABA uptake inhibitors, derivatives of 4-aminobutanamides” (Eur J Med Chem, 2014)

Legend:
[1] = molecular target: Sodium- and chloride-dependent GABA transporter 1 (Mus musculus, UniProt P31648); test: Inhibition of mouse GAT1 expressed in HEK293 cells assessed as decrease in [3H]GABA uptake; type: cell-based
Mus musculus [2] = test: Antinociceptive activity in albino Swiss (CD-1) mouse assessed as latency time to pain reaction at 30 mg/kg, ip by hot plate test (reference value: 13.9 +/- 1.2 secs); type: functional; settings: route intraperitoneal
Mus musculus [3] = test: Antidepressant-like activity in albino Swiss (CD-1) mouse assessed as reduction in immobility time at 15 mg/kg, ip by forced swim test; type: functional; settings: route intraperitoneal
Method in brief: (§1)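 Compound or vehicle was given i.p. 60 min before the test. Each mouse was placed for 6 min in a glass cylinder (25 cm high, 10 cm diameter) holding 10 cm of water at 23–25 C. Immobility, meaning passive floating, was timed over the final 4 min. 7–8 mice per group; ANOVA with Dunnett's test.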

Mus musculus [4] = test: Antidepressant-like activity in albino Swiss (CD-1) mouse assessed as reduction in immobility time at 30 mg/kg, ip by forced swim test; type: functional; settings: route intraperitoneal; method in brief: as §1
[5] = molecular target: Sodium- and chloride-dependent GABA transporter 1 (Mus musculus) (UniProt P31648); test: Displacement of NO711 from mouse GAT1 expressed in HEK293 cells assessed as NO711 binding at 100 uM by LC-MS/MS analysis; type: cell-based
GABA transporter 2 = molecular target: T1, GABA transporter 2 (Mus musculus, UniProt P31651); test: Inhibition of mouse GAT2 expressed in HEK293 cells assessed as decrease in [3H]GABA uptake; type: cell-based
T1 sequence (P31651 whole entry): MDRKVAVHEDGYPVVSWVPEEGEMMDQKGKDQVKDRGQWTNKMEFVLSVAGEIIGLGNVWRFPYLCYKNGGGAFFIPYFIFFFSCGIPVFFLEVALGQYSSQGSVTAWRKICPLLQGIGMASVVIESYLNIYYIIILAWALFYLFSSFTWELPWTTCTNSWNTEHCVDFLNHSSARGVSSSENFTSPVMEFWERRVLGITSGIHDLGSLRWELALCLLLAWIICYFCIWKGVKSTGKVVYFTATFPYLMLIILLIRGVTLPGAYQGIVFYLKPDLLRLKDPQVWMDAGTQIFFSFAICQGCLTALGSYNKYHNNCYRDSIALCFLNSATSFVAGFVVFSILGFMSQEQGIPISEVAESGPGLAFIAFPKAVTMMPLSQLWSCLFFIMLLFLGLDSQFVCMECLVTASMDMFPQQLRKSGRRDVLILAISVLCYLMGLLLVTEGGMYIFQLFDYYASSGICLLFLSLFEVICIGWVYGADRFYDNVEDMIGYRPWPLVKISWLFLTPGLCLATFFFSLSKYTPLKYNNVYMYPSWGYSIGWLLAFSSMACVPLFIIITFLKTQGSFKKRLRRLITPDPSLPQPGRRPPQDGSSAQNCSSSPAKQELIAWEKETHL

[6] = Retardation factor of the compound using 25%NH3/MeOH/DCM/PE at ratio of 45:225:600:90 as solvent system by thin layer chromatography; type: physicochemical
GABA transporter 3 = molecular target: T2, GABA transporter 3 (Mus musculus, UniProt P31649); test: Inhibition of mouse GAT3 expressed in HEK293 cells assessed as decrease in [3H]GABA uptake; type: cell-based
T2 sequence (P31649 whole entry): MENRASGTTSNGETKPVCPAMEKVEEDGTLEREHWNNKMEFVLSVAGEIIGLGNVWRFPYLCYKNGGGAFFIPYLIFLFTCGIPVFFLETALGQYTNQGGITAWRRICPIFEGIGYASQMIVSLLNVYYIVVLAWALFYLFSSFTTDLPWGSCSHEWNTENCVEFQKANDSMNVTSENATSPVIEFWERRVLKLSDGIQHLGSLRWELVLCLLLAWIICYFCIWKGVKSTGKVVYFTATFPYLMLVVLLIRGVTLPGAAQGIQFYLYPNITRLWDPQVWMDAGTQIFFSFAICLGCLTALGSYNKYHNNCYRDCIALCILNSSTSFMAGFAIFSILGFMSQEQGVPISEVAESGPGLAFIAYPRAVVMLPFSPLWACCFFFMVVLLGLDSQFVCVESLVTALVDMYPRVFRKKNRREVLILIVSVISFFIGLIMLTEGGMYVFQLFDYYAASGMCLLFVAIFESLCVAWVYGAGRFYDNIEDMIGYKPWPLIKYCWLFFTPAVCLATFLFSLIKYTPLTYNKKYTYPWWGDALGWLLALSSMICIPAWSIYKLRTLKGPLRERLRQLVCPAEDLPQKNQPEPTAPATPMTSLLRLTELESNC

GABA transporter 4 = molecular target: T3, GABA transporter 4 (Mus musculus, UniProt P31650); test: Inhibition of mouse GAT4 expressed in HEK293 cells assessed as decrease in [3H]GABA uptake; type: cell-based
T3 sequence (P31650 whole entry): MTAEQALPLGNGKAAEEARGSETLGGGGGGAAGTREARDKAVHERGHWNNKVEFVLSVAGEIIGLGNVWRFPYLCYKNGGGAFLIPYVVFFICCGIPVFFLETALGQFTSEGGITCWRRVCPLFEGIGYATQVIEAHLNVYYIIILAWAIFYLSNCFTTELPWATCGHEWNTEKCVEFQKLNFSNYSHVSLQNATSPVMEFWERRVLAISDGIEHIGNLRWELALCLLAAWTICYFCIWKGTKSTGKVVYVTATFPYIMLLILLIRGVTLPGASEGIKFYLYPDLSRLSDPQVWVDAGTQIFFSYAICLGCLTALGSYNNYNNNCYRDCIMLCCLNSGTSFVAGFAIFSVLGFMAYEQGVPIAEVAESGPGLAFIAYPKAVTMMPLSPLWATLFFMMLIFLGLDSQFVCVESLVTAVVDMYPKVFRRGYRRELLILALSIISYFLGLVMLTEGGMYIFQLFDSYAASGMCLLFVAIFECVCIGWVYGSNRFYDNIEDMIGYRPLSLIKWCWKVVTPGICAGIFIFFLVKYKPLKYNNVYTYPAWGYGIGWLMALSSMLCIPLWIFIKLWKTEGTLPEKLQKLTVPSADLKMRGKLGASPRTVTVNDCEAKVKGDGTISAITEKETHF

Mus musculus [7] = test: Toxicity in albino Swiss (CD-1) mouse assessed as decrease in locomotor activity at 30 mg/kg, ip after 60 mins; type: organism-based; parameters: dose 30 mg/kg, route intraperitoneal; settings: in vivo, 1 h
Method in brief: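 Mice were pretreated i.p. with 30 mg/kg or vehicle (1% Tween 80) 60 min before testing. Each was placed alone in an IR-beam activity cage (40×40×31 cm) in a sound-attenuated room. Beam interruptions were counted over 30 min in five 6-min intervals. Analysis: repeated-measures ANOVA with Bonferroni.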

Mus musculus [8] = test: Anticonvulsant activity against pentylenetetrazole-induced seizure in albino Swiss (CD-1) mouse assessed as decrease in seizure episodes at 30 mg/kg, ip administered 60 mins prior to PTZ challenge; type: functional; settings: route intraperitoneal
Method in brief: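 Male CD-1 mice (18–22 g) given compound or vehicle i.p. 60 min before PTZ 100 mg/kg s.c. Each mouse was then caged alone and watched for 30 min for clonic seizures, meaning whole-body clonus lasting >3 s with loss of righting reflex. Recorded: latency to first clonus, number of seizure episodes, and deaths within 30 min. Analysis: ANOVA/Dunnett or t-test; mortality by Fisher's exact test; 7–10 mice per group.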

SMILES | IC50 [1] | Time (Mus musculus [2]) | inhibition in vivo at 15 mg/kg (Mus musculus [3]) | inhibition in vivo at 30 mg/kg (Mus musculus [4]) | Activity [5] | IC50 (GABA transporter 2) | Rf [6] | IC50 (GABA transporter 3) | IC50 (GABA transporter 4) | Activity (Mus musculus [7]) | inhibition in vivo at 30 mg/kg (Mus musculus [8])
NCCC(C(=O)NCc1ccc(Cl)cc1)N1CCN(C(c2ccccc2)c2ccccc2)CC1 (configuration not stated) | 25.7 µM | 27.5 s | 3.8% | 28.9% | 53% | 20.9 µM | 0.14 | 10.7 µM | 12 µM | Toxic | 83%
NCCC(C(=O)NCc1ccccc1Cl)N1CCN(C(c2ccccc2)c2ccccc2)CC1 (configuration not stated) | 20.9 µM | 18.8 s | 26% | 38.5% | 55% | 21.9 µM | 0.18 | 10.5 µM | 15.1 µM | Non-toxic | 37%
